# Experimental data gathered from unrelated publications.
# Observed: enzyme activity
# Mode: inhibitor
# FLT3: Receptor-type tyrosine-protein kinase FLT3 (FLT3, Homo sapiens, UniProt P36888)
# FLT3 D835Y: Receptor-type tyrosine-protein kinase FLT3 (FLT3, Homo sapiens, UniProt P36888, D835Y)
SMILES,target,technique,tested at,inhibition
COc1cc2nccc(Oc3ccc(NC(=O)c4c5n(n(-c6ccc(F)cc6)c4=O)CCCC5)cc3)c2cc1OC,FLT3,,0.1 µM,49%
COc1cc2ncnc(Nc3ccc(Oc4ccccc4)cc3C)c2cc1OC,FLT3 D835Y,,1 µM,17%
CC/C(=N\NC(=O)NCc1cccc(O)c1)c1ccc(O)c(C)c1O,FLT3,,0.1 µM,6%
CN(C)C1CCN(CC#Cc2nn(C3CCCC3)c3nc(NCc4ccccc4)ncc23)C1 (stereo not drawn),FLT3,FRET,0.1 µM,13%
Cn1cnc(Br)c1C1=CN(c2ncnc3[nH]cnc23)CCS1,FLT3,radiometric,2 µM,80.5%
CNc1cccc2cc(C(=O)Nc3ccc(C(=O)O)cc3)c(=O)[nH]c12,FLT3,,10 µM,7.9%
CCCS(=O)(=O)Nc1ccc(F)c(C(=O)c2c[nH]c3ncc(-c4ccc(Cl)cc4)cc23)c1F,FLT3,,1 µM,< 20%
C=CC(=O)Nc1cc(Nc2nccc(Nc3cc(Cl)c(F)cc3C(C)(C)O)n2)c(OC)cc1N1CC[C@@H](N(C)C)C1,FLT3,,1 µM,16%
Cn1cncc1C1=CN(c2ncnc3[nH]cnc23)CCS1,FLT3,radiometric,2 µM,88.1%
COc1cc(-c2cc(-c3ccc(N4CCNCC4)cc3)cnc2N)cc(OC)c1OC,FLT3 D835Y,,1 µM,2%
COc1cc2ncnc(Nc3ccc(Oc4ccccc4)c(C)c3C)c2cc1OC,FLT3,,1 µM,15%
CS(=O)(=O)Nc1cccc(-c2csc(NC(=O)CSc3nc4nccnc4c(=O)n3CCc3ccccc3)n2)c1,FLT3,,10 µM,8%
